Measurements taken from ChEMBL document CHEMBL1130412, “Antiulcer agents. 6. Analysis of the in vitro biochemical and in vivo gastric antisecretory activity of substituted imidazo[1,2-a]pyridines and related analogues using comparative molecular field analysis and hypothetical active site lattice methodologies” (J Med Chem, 1997).
Activity calls are given as the source filed them. No cut-off for these calls is given here.

Columns and labels:
[1] = target: Potassium-transporting ATPase (Sus scrofa, UniProt P19156); assay: (§1) Inhibition of purified H+/K+ ATPase at pH 7.4 as released inorganic phosphate from ATP using hog stomach gastric membrane vesicles; format: tissue-based
Sequence of Potassium-transporting ATPase (Sus scrofa, UniProt P19156) (P18434 whole entry): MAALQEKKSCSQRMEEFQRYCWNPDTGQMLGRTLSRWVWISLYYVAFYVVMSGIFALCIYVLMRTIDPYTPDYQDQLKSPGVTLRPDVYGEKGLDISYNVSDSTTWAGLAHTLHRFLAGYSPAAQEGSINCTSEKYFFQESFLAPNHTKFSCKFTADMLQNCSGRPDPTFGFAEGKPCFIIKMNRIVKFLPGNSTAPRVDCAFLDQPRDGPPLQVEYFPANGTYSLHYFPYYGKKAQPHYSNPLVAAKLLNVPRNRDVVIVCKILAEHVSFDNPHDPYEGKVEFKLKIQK
Sequence of Potassium-transporting ATPase (Sus scrofa, UniProt P19156) (P19156 whole entry): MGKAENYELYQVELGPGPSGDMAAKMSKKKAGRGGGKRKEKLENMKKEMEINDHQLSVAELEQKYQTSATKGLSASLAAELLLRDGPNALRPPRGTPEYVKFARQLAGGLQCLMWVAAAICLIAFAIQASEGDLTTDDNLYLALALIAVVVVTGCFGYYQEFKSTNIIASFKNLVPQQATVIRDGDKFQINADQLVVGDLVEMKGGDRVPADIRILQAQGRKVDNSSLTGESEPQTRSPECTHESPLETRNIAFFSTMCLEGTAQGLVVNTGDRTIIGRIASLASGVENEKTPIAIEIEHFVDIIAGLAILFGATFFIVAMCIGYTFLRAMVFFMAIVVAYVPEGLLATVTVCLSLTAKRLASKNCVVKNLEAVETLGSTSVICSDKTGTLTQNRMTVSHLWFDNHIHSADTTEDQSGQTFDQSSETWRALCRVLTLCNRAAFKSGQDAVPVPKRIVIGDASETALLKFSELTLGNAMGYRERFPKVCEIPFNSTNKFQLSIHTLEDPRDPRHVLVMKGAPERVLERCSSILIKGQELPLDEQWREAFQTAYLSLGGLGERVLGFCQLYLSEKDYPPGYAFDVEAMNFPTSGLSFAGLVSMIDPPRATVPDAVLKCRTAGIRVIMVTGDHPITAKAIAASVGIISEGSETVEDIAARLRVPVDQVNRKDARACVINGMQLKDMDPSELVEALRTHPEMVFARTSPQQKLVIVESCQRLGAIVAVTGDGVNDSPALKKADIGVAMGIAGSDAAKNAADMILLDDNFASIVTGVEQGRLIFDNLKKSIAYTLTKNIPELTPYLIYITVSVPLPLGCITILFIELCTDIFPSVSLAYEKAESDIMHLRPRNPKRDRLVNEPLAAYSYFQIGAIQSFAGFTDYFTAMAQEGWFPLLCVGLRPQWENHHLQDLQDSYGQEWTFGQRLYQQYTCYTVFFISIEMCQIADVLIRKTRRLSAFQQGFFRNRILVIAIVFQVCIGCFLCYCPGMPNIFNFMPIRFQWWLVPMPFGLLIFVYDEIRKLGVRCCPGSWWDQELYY
In short: (§2)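 Gastric membrane vesicles from hog stomach were prepared by differential and zonal density gradient centrifugation. Activity was read as inorganic phosphate released from ATP at pH 7.4. Protein was measured by the Bradford method against a gammaglobulin standard.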

[2] = target: Potassium-transporting ATPase (Oryctolagus cuniculus); assay: Inhibition of H+/K+ ATPase as reduced acid formation in rabbit gastric glands
[3] = Dissociation constant (pKa); format: physicochemical
[4] = test system: Canis familiaris; assay: Intravenous effective dose for gastric antisecretory activity against histamine-stimulated gastric acid secretion in adult mongrel dogs; Inactive; format: functional, organism-based; settings: Canis lupus familiaris; Stomach
In short: (§3)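 Adult mongrel dogs with surgically prepared Heidenhain pouches received histamine to stimulate acid secretion. Compounds were given intravenously at 0.1-5 mg/kg. Reduction in acid output was measured against the non-drug control value in the same animal. ED50 for 50% inhibition was derived by linear regression, with 95% confidence limits.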

[5] = species: Canis familiaris; assay: Peroral effective dose for gastric antisecretory activity against histamine-stimulated gastric acid secretion in adult mongrel dogs; Inactive; format: functional, organism-based; settings: Canis lupus familiaris; Stomach
[6] = target: T1, Potassium-transporting ATPase (Sus scrofa, UniProt P18434+P19156); assay: Ability to inhibit purified H+/K+ ATPase at pH 7.4 measured as release of inorganic phosphate from ATP using gastric membrane vesicles prepared from hog stomach; Inactive; format: tissue-based
T1 sequence (P18434 whole entry): as the sequence (P18434 whole entry) above
T1 sequence (P19156 whole entry): as the sequence (P19156 whole entry) above
In short: as §2, with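 “7.4. IC50 was taken as the concentration giving 50% inhibition of K+-stimulated activity, calculated by linear regression and reported ± standard error of the mean.” for “7.4.”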

[7] = test system: Potassium-transporting ATPase (Oryctolagus cuniculus); assay: Inhibition of H+/K+ ATPase was evaluated by its ability to inhibit acid formation in rabbit gastric glands; Inactive
[8] = test system: Canis familiaris; assay: Intravenous effective dose for gastric antisecretory activity against histamine-stimulated gastric acid secretion in adult mongrel dogs; format: functional; settings: Canis lupus familiaris, Stomach; in short: as §3
[9] = target: T1, Potassium-transporting ATPase; assay: as §1; format: tissue-based; in short: as §2
[10] = test system: Canis familiaris; assay: Intravenous effective dose for gastric antisecretory activity against histamine-stimulated gastric acid secretion in adult mongrel dogs; Inactive-less than 20% inhibition at 5 mg/Kg (experimental); format: functional, organism-based; settings: Canis lupus familiaris; Stomach; in short: as §3

Row | IC50 [1] | IC50 ([2]; read-out: IC50) | pKa [3] | SMILES | ED50 [5] | ED50 [8] | also measured
1 | 14000 nM | 3800 nM | – | Cc1nc2c(/C=C/Cc3ccccc3)cccn2c1CC#N | – | – | –
2 | 2000 nM | 130 nM | – | Cc1nc2c(CCc3ccccc3)cccn2c1CC#N | – | – | –
3 | – | – | 2 | OCc1c(C(F)(F)F)nc2c(OCc3ccccc3)cccn12 | inactive | – | ED50 [4]: inactive; IC50 [6]: Not Active; IC50 [7]: Not Active
4 | – | – | 2 | N#CCc1c(C(F)(F)F)nc2c(OCc3ccccc3)cccn12 | inactive | – | ED50 [4]: inactive; IC50 [6]: Not Active; IC50 [7]: Not Active
5 | 28400 nM | 17500 nM | – | Cc1nc2c(/C=C\c3ccccc3)cccn2c1C | inactive | – | ED50 [4]: inactive
6 | – | – | 5.5 | Cc1c(CC#N)nc2c(OCc3ccccc3)cccn12 | – | 0.8 mg/kg | –
7 | – | – | 7 | Cc1nc2c(OCc3ccccc3)cccn2c1C | – | 0.1 mg/kg | –
8 | – | – | – | Cc1nc2c(C/C=C/c3ccccc3)cccn2c1CC#N | inactive | – | ED50 [4]: inactive; IC50 [9]: 206 uM l-1; IC50 [2]: 442 uM l-1
9 | 92 nM | 64 nM | – | Cc1nc2c3c(ccn2c1CC#N)CCC(c1ccccc1)O3 (stereo unspecified) | – | 0.06 mg/kg | –
10 | – | – | 5.1 | Cc1nc2c(CCc3ccccc3)nccn2c1N | – | – | ED50 [10]: inactive
11 | 2200 nM | 530 nM | 6.1 | Cc1nc2c(OCc3ccccc3)cccn2c1CO | inactive | 0.3 mg/kg | –
12 | 2100 nM | 1460 nM | – | Cc1nc2c(CCc3ccccc3)cccn2c1N | – | – | –
13 | 1680 nM | 990 nM | – | Cc1nc2c(/C=C/c3ccccc3)cccn2c1C | – | – | –
14 | – | 8080 nM | – | Cc1nc2c(OCc3ccccc3)nccn2c1N | – | – | IC50 [9]: 178 uM l-1
15 | 890 nM | 310 nM | – | Cc1nc2c(OCc3ccccc3)cccn2c1N | – | – | –
16 | 13700 nM | 400 nM | – | Cc1ccn2c(CC#N)c(C)nc2c1OCc1ccccc1 | – | – | –
17 | – | – | 2 | Cc1c(C(F)(F)F)nc2c(OCc3ccccc3)cccn12 | – | – | ED50 [10]: inactive
18 | – | – | 4.8 | Cc1nc2c(OCc3ccccc3)nccn2c1C | – | 2 mg/kg | –
19 | 8600 nM | 14100 nM | – | Cc1nc2c(/C=C/Cc3ccccc3)cccn2c1N | inactive | – | ED50 [4]: inactive
20 | – | – | 7.5 | Cc1nc2c(CCc3ccccc3)cccn2c1C | – | 0.2 mg/kg | –
